Columns and labels:
[1] = target: T1, RPA70N (Homo sapiens, UniProt P27694); test: Fluorescence polarization anisotropy; type: binding; conditions: for ligand efficiency: from FPA Kd
Summary of the method: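 Displacement of a FITC-labelled ATRIP-derived peptide from RPA70N was read as fluorescence polarization anisotropy. Compounds were titrated to give dose-dependent anisotropy changes, from which IC50 was determined. Kd was calculated from IC50 with the Cheng–Prusoff equation and reported as the average of n = 2.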

[2] = test system: DNA-binding domain of RPA; conditions: in vitro; cited from earlier work
[3] = test system: RPA70N-Rad9; conditions: cited from earlier work
[4] = test system: RPA70N-p53; conditions: cited from earlier work
[5] = target: T1, RPA70N; test: NMR; type: binding; conditions: initial fragment hits
[6] = target: full length heterotrimeric RPA (Homo sapiens, UniProt P27694); test: Electrophoresis mobility shift assay; type: binding; conditions: EMSA, concentrations up to 100 μM

CCOc1ccc2cc(C3CN(C(=O)CCC(=O)O)N=C3c3ccc(Br)cc3)c(Cl)nc2c1 (centres unmarked) [Compound 1, reference compound]
inhibition of the RPA70N-ATRIP interaction ([1]; FPA assay): did not inhibit
disruption of RPA interaction with DNA [2]: disrupts its interaction with DNA

CC(C)C1=C[C@]23CC[C@@H]4[C@](C)(CCC[C@@]4(C)C(=O)O)[C@H]2C[C@@H]1[C@@H](C(=O)O)[C@@H]3C(=O)O [Compound 2, fumaropimaric acid]
disruption of RPA70N-Rad9 interaction [3]: disrupt both RPA70N-Rad9 and RPA70N-p53 interactions
disruption of RPA70N-p53 interaction [4]: disrupt both RPA70N-Rad9 and RPA70N-p53 interactions

O=C(O)c1sc2cc(Cl)ccc2c1Cl [Compound 3]
ligand efficiency (LE) [5]: 0.32

Clc1ccc(-c2nnn[nH]2)cc1 [Compound 4]
ligand efficiency (LE) [5]: 0.32

O=C(O)c1sc2cc(-n3c(S)nnc3-c3ccccc3)ccc2c1Cl [Compound 5]
ligand efficiency [1]: 0.22

O=C(O)c1cc2ccc(-n3c(S)nnc3-c3cccc(Oc4ccccc4)c3)cc2s1 [Compound 13e]
ligand efficiency [1]: 0.17

O=C(O)c1sc2cc(-n3c(S)nnc3-c3cccc(Oc4ccccc4)c3)ccc2c1Cl [Compound 14d]
ligand efficiency [1]: 0.18

O=C(O)c1sc2cc(-n3c(S)nnc3-c3ccc(Br)c(Cl)c3)ccc2c1Cl [Compound 14n]
disruption of RPA-ssDNA interactions [6]: Neither 14q nor 14n showed evidence of disrupting RPA-ssDNA interactions

O=C(O)c1sc2cc(-n3c(S)nnc3-c3ccc(Cl)c(Cl)c3)ccc2c1Cl [Compound 14q]
disruption of RPA-ssDNA interactions [6]: Neither 14q nor 14n showed evidence of disrupting RPA-ssDNA interactions
